What was measured:
Mus musculus [1] = test: The compound was tested for mean survival time for 15 mice implanted Intraperitoneally with P-388/0 Leukemia cell line at 100 mg/kg; format: functional; details: route intraperitoneal
Outline: (§1)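 P-388/0 or P-388/FU cells (1×10^6) implanted ip into male BDF1 mice on day 0. Dosing was ip, daily for 5 consecutive days beginning 24 h later, in saline or Emulphor 620 vehicle. Six mice per treated group. Animals followed to death and median survival time recorded in days. The control group had 15 mice.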

Mus musculus [2] = test: The compound was tested for increase in life span for mice implanted intraperitoneally with P-388/FU Leukemia cell line at 67 mg/kg; format: functional; details: P388, ip, route intraperitoneal
Outline: (§2)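 Male BDF1 mice, six per group, implanted ip with 1×10^6 P-388/0 or P-388/FU cells on day 0. Dosed ip daily for 5 days from 24 h post-implant, in saline or Emulphor 620 vehicle. Mice observed until death. %ILS = (T/C − 1)×100, from median survival of treated mice (T) versus saline-treated controls (C).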

Mus musculus [3] = test: The compound was tested for change in weight for mice implanted intraperitoneally with P-388/0 Leukemia cell line at 150 mg/kg; format: functional; details: route intraperitoneal
Outline: (§3)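 Male BDF1 mice inoculated ip on day 0 with 1 × 10^6 leukemia cells (six mice per group, average weight 22 g). Dosing ip once daily for 5 consecutive days starting 24 h after implantation. Fluoropyrimidine references in 0.9% saline; prodrugs formulated with Emulphor 620; vehicle controls 0.2 mL. Percent body weight change recorded per group.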

Mus musculus [4] = test: The compound was tested for change in weight for mice implanted intraperitoneally with P-388/FU Leukemia cell line at 150 mg/kg; format: functional; details: route intraperitoneal; outline: as §3
Mus musculus [5] = test: The compound was tested for mean survival time for 15 mice implanted Intraperitoneally with P-388/0 Leukemia cell line at 67 mg/kg; format: functional; details: route intraperitoneal; outline: as §1
Mus musculus [6] = test: The compound was tested for mean survival time for 15 mice implanted Intraperitoneally with P-388/0 Leukemia cell line at 150 mg/kg; format: functional; details: route intraperitoneal; outline: as §1
Mus musculus [7] = test: The compound was tested for increase in life span for mice implanted intraperitoneally with P-388/0 Leukemia cell line at 150 mg/kg; format: functional; details: P388, ip, route intraperitoneal; outline: as §2
Mus musculus [8] = test: The compound was tested for increase in life span for mice implanted intraperitoneally with P-388/FU Leukemia cell line at 150 mg/kg; format: functional; details: P388, ip, route intraperitoneal; outline: as §2
Mus musculus [9] = test: The compound was tested for […] implanted Intraperitoneally with P-388/FU Leukemia cell line at 67 mg/kg; format: functional; details: route intraperitoneal
Mus musculus [10] = test: The compound was tested for increase in life span for mice implanted intraperitoneally with P-388/0 Leukemia cell line at 67 mg/kg; format: functional; details: P388, ip, route intraperitoneal; outline: as §2
Mus musculus [11] = test: The compound was tested for increase in life span for mice implanted intraperitoneally with P-388/0 Leukemia cell line at 100 mg/kg; format: functional; details: P388, ip, route intraperitoneal; outline: as §2
Mus musculus [12] = test: The compound was tested for increase in life span for mice implanted intraperitoneally with P-388/FU Leukemia cell line at 100 mg/kg; format: functional; details: P388, ip, route intraperitoneal; outline: as §2
Mus musculus [13] = test: The compound was tested for change in weight for mice implanted intraperitoneally with P-388/FU Leukemia cell line at 67 mg/kg; format: functional; details: route intraperitoneal; outline: as §3
Mus musculus [14] = test: The compound was tested for change in weight for mice implanted intraperitoneally with P-388/FU Leukemia cell line at 100 mg/kg; format: functional; details: route intraperitoneal; outline: as §3
Mus musculus [15] = test: The compound was tested for change in weight for mice implanted intraperitoneally with P-388/0 Leukemia cell line at 100 mg/kg; format: functional; details: route intraperitoneal; outline: as §3
Mus musculus [16] = test: The compound was tested for mean survival time for 15 mice implanted Intraperitoneally with P-388/FU Leukemia cell line at 100 mg/kg; format: functional; details: route intraperitoneal; outline: as §1
Mus musculus [17] = test: The compound was tested for change in weight for mice implanted intraperitoneally with P-388/0 Leukemia cell line at 67 mg/kg; format: functional; details: route intraperitoneal; outline: as §3
Mus musculus [18] = test: The compound was tested for mean survival time for 15 mice implanted Intraperitoneally with P-388/FU Leukemia cell line at 150 mg/kg; format: functional; details: route intraperitoneal; outline: as §1
Mus musculus [19] = test: The compound was tested for change in weight for mice implanted intraperitoneally with P-388/FU Leukemia cell line at 160 mg/kg; format: functional; details: route intraperitoneal; outline: as §3
Mus musculus [20] = test: The compound was tested for change in weight for mice implanted intraperitoneally with P-388/FU Leukemia cell line at 240 mg/kg; format: functional; details: route intraperitoneal; outline: as §3
Mus musculus [21] = test: The compound was tested for mean survival time for 15 mice implanted Intraperitoneally with P-388/0 Leukemia cell line at 160 mg/kg; format: functional; details: route intraperitoneal; outline: as §1
CHO [22] = test: The minimun drug concentration that gives rise to colonies containing fewer than 50 cells after incubation at 37 degree C against chinese hamster ovary cells 20 fold resistant to fluoroudine; format: functional, cell-based; details: Cricetulus griseus
Outline: (§4)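 About 200 cells per dish were grown as clones in drug at 0, 0.5, 1.5, 5, 10, 50 or 100 μM for 7 d at 37 °C in humidified CO2. Colonies were fixed with 10% formaldehyde and stained with 0.1% crystal violet. The value is the lowest tested concentration giving colonies of fewer than 50 cells.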

Mus musculus [23] = test: The compound was tested for increase in life span for mice implanted intraperitoneally with P-388/0 Leukemia cell line at 240 mg/kg; format: functional; details: P388, ip, route intraperitoneal; outline: as §2
Mus musculus [24] = test: The compound was tested for mean survival time for 15 mice implanted Intraperitoneally with P-388/0 Leukemia cell line at 240 mg/kg; format: functional; details: route intraperitoneal; outline: as §1
Mus musculus [25] = test: The compound was tested for increase in life span for mice implanted intraperitoneally with P-388/FU Leukemia cell line at 360 mg/kg; format: functional; details: P388, ip, route intraperitoneal; outline: as §2
Mus musculus [26] = test: The compound was tested for mean survival time for 15 mice implanted Intraperitoneally with P-388/FU Leukemia cell line at 160 mg/kg; format: functional; details: route intraperitoneal; outline: as §1
Mus musculus [27] = test: The compound was tested for increase in life span for mice implanted intraperitoneally with P-388/FU Leukemia cell line at 240 mg/kg; format: functional; details: P388, ip, route intraperitoneal; outline: as §2
Mus musculus [28] = test: The compound was tested for change in weight for mice implanted intraperitoneally with P-388/FU Leukemia cell line at 360 mg/kg; format: functional; details: route intraperitoneal; outline: as §3
Mus musculus [29] = test: The compound was tested for increase in life span for mice implanted intraperitoneally with P-388/FU Leukemia cell line at 160 mg/kg; format: functional; details: P388, ip, route intraperitoneal; outline: as §2
CHO [30] = test: The minimun drug concentration that gives rise to colonies containing fewer than 50 cells after incubation at 37 degree C against chinese hamster ovary cells; format: functional, cell-based; details: Cricetulus griseus; outline: as §4
Mus musculus [31] = test: The compound was tested for change in weight for mice implanted intraperitoneally with P-388/0 Leukemia cell line at 360 mg/kg; format: functional; details: route intraperitoneal; outline: as §3
Mus musculus [32] = test: The compound was tested for mean survival time for 15 mice implanted Intraperitoneally with P-388/FU Leukemia cell line at 240 mg/kg; format: functional; details: route intraperitoneal; outline: as §1
Mus musculus [33] = test: The compound was tested for increase in life span for mice implanted intraperitoneally with P-388/0 Leukemia cell line at 160 mg/kg; format: functional; details: P388, ip, route intraperitoneal; outline: as §2
Mus musculus [34] = test: The compound was tested for mean survival time for 15 mice implanted Intraperitoneally with P-388/FU Leukemia cell line at 360 mg/kg; format: functional; details: route intraperitoneal; outline: as §1
Mus musculus [35] = test: The compound was tested for increase in life span for mice implanted intraperitoneally with P-388/0 Leukemia cell line at 360 mg/kg; format: functional; details: P388, ip, route intraperitoneal; outline: as §2
Mus musculus [36] = test: The compound was tested for change in weight for mice implanted intraperitoneally with P-388/0 Leukemia cell line at 240 mg/kg; format: functional; details: route intraperitoneal; outline: as §3
Mus musculus [37] = test: The compound was tested for change in weight for mice implanted intraperitoneally with P-388/0 Leukemia cell line at 160 mg/kg; format: functional; details: route intraperitoneal; outline: as §3
Mus musculus [38] = test: The compound was tested for mean survival time for 15 mice implanted Intraperitoneally with P-388/0 Leukemia cell line at 360 mg/kg; format: functional; details: route intraperitoneal; outline: as §1

**Q.** What does the source list for `O=c1[nH]c(=O)n([C@H]2C[C@H](O)[C@@H](CO)O2)cc1F` [FLOXURIDINE]?
**A.** MST (Mus musculus [1]): 19 days; ILS at 67 mg/kg (Mus musculus [2]): 9%; Weight change (Mus musculus [3]): -5%; Weight change (Mus musculus [4]): -10%; MST (Mus musculus [5]): 16 days; MST (Mus musculus [6]): 20 days; ILS at 150 mg/kg (Mus musculus [7]): 82%; ILS at 150 mg/kg (Mus musculus [8]): 18%; MST (Mus musculus [9]): 12 days; ILS at 67 mg/kg (Mus musculus [10]): 45%; ILS at 100 mg/kg (Mus musculus [11]): 73%; ILS at 100 mg/kg (Mus musculus [12]): 18%; Weight change (Mus musculus [13]): -6%; Weight change (Mus musculus [14]): -10%; Weight change (Mus musculus [15]): -4%; MST (Mus musculus [16]): 13 days; Weight change (Mus musculus [17]): -2%; MST (Mus musculus [18]): 13 days

**Q.** With `CC(=O)O[C@H]1C[C@H](n2cc(F)c(=O)[nH]c2=O)O[C@@H]1COP(=O)(OCOC(=O)C(C)(C)C)OCOC(=O)C(C)(C)C` as the compound, how does the Weight change (Mus musculus [19]) read?
**A.** The Weight change was -9%.

**Q.** What about the Weight change (Mus musculus [20]) of the same compound?
**A.** The Weight change was -12%.

**Q.** What about the MST (Mus musculus [21]) of the same compound?
**A.** Its MST is 15 days.

**Q.** What about the IC50 (CHO [22]) of the same compound?
**A.** The IC50 was 5 µM.

**Q.** What about the ILS at 240 mg/kg (Mus musculus [23]) of the same compound?
**A.** The ILS at 240 mg/kg was 45%.

**Q.** And the MST (Mus musculus [24])?
**A.** Its MST is 16 days.

**Q.** What about the ILS at 360 mg/kg (Mus musculus [25]) of the same compound?
**A.** Its ILS at 360 mg/kg is 45%.

**Q.** What about the MST (Mus musculus [26]) of the same compound?
**A.** The MST was 15 days.

**Q.** And the ILS at 240 mg/kg (Mus musculus [27])?
**A.** The ILS at 240 mg/kg was 45%.

**Q.** What about the Weight change (Mus musculus [28]) of the same compound?
**A.** The Weight change was -13%.

**Q.** What about the ILS at 160 mg/kg (Mus musculus [29]) of the same compound?
**A.** The ILS at 160 mg/kg was 36%.

**Q.** What about the IC50 (CHO [30]) of the same compound?
**A.** Its IC50 is 5 µM.

**Q.** And the Weight change (Mus musculus [31])?
**A.** Its Weight change is -15%.

**Q.** What about the MST (Mus musculus [32]) of the same compound?
**A.** Its MST is 16 days.

**Q.** What about the ILS at 160 mg/kg (Mus musculus [33]) of the same compound?
**A.** The ILS at 160 mg/kg was 36%.

**Q.** What about the MST (Mus musculus [34]) of the same compound?
**A.** Its MST is 16 days.

**Q.** And the ILS at 360 mg/kg (Mus musculus [35])?
**A.** Its ILS at 360 mg/kg is 82%.

**Q.** And the Weight change (Mus musculus [36])?
**A.** Its Weight change is -15%.

**Q.** What about the Weight change (Mus musculus [37]) of the same compound?
**A.** The Weight change was -9%.

**Q.** And the MST (Mus musculus [38])?
**A.** The MST was 20 days.
